From ChEMBL document CHEMBL1156114 (Bioorg Med Chem Lett, 2009)

B1: Thymidine kinase (Varicella-zoster virus), P0C0E6 (protein)
chain: MSTDKTDVKMGVLRIYLDGAYGIGKTTAAEEFLHHFAITPNRILLIGEPLSYWRNLAGEDAICGIYGTQTRRLNGDVSPEDAQRLTAHFQSLFCSPHAIMHAKISALMDTSTSDLVQVNKEPYKIMLSDRHPIASTICFPLSRYLVGDMSPAALPGLLFTLPAEPPGTNLVVCTVSLPSHLSRVSKRARPGETVNLPFVMVLRNVYIMLINTIIFLKTNNWHAGWNTLSFCNDVFKQKLQKSECIKLREVPGIEDTLFAVLKLPELCGEFGNILPLWAWGMETLSNCLRSMSPFVLSLEQTPQHAAQELKTLLPQMTPANMSSGAWNILKELVNAVQDNTS

How the values were obtained:
[1] = target: T1, Thymidine kinase (Varicella-zoster virus) (UniProt P0C0E6); test: Ratio of Vmax to Km for Varicella zoster virus recombinant thymidine kinase; details: Human alphaherpesvirus 3
T1 sequence (whole entry): B1 chain
In short: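 Km and Vmax for each compound as VZV TK substrate, from monophosphate formation at 0.5, 2, 5 and 12.5 µM compound. Enzyme in Tris-HCl pH 8 with 2.5 mM ATP and MgCl2, 37 °C, 60 min. Product quantified by reversed-phase HPLC with fluorescence detection (ex 340/em 415 nm).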

[2] = tested on: Human alphaherpesvirus 3; test: Antiviral activity against thymidine kinase deficient Varicella zoster virus 07/1 infected human HEL cells assessed as reduction in viral plaque formation after 5 days; format: functional, organism-based; details: Human alphaherpesvirus 3, 07/1, HEL, 120 h
In short: (§1)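 Confluent HEL cells infected with VZV at 20 PFU/well for 2 h. Residual virus removed, then compound added at varying concentrations in duplicate. Plaques counted after 5 days.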

[3] = target: T2, Thymidine kinase (Varicella-zoster virus, UniProt P0C0E6); test: Displacement of [CH3-3H]deoxythymidine from Varicella zoster virus recombinant thymidine kinase after 30 mins; design: species or system Human alphaherpesvirus 3
T2 sequence (P0C0E6 whole entry): B1 chain
In short: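 Inhibition of VZV TK phosphorylation of 1 µM [CH3-3H]dThd (0.1 µCi) in 50 mM Tris-HCl pH 8.0, 2.5 mM MgCl2, 10 mM DTT, 2.5 mM ATP, 10 mM NaF, 1 mg/mL BSA. Reaction started with enzyme, 37 °C for 30 min. Product captured on DE-81 discs, washed in ammonium formate then ethanol, and counted by scintillation. IC50 is the concentration inhibiting phosphorylation by 50%.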

[4] = Cytotoxicity against human HEL cells assessed as alteration of cell morphology by microscopy; format: cell-based
In short: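 Confluent human embryonic lung (HEL) cell cultures, run in parallel with a VZV plaque-reduction assay. Compound added at varying concentrations in duplicate. Cells were examined by microscope for altered morphology. MCC is the lowest compound concentration that gives a microscopically detectable change in cell morphology.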

[5] = tested on: Human alphaherpesvirus 3; test: Antiviral activity against Varicella zoster virus OKA infected human HEL cells assessed as reduction in viral plaque formation after 5 days; format: functional, cell-based; details: Human alphaherpesvirus 3, strain Oka vaccine, 120 h; in short: as §1
[6] = tested on: Human alphaherpesvirus 3; test: Antiviral activity against Varicella zoster virus YS infected human HEL cells assessed as reduction in viral plaque formation after 5 days; format: functional, organism-based; details: Human alphaherpesvirus 3, YS, 120 h
In short: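 Confluent HEL cells infected with VZV at 20 PFU/well for 2 h. Residual virus removed, then compound added at varying concentrations in duplicate. Plaques counted after 5 days. EC50 is the concentration reducing plaque formation by 50% versus untreated controls.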

[7] = substrate: CCCCCc1ccc(-c2cc3cn([C@H]4C[C@H](O)[C@@H](CO)O4)c(=O)nc3o2)cc1; test: (§2) Activity at Varicella zoster virus recombinant thymidine kinase assessed as 5-monophosphate BCNA formation after 60 mins by HPLC; details: Human alphaherpesvirus 3
In short: (§3)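 VZV TK (1.5 pg) in 50 mM Tris-HCl pH 8, 2.5 mM MgCl2, 10 mM DTT, 2.5 mM ATP, 10 mM NaF; compound at 0.5, 2, 5 and 12.5 µM in DMSO; 37 °C for 60 min. Stopped in ice-cold methanol and centrifuged. Reversed-phase HPLC with ion-pairing phosphate buffer/acetonitrile gradient; nucleoside and 5'-monophosphate quantified by fluorescence (ex 340, em 415 nm).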

[8] = substrate: CCCCCc1ccc(-c2cc3cn([C@@H]4O[C@H](CO)[C@@H](O)[C@@H]4F)c(=O)nc3o2)cc1; test: as §2; details: Human alphaherpesvirus 3; in short: as §3
[9] = substrate: CCCCCc1ccc(-c2cc3cn([C@@H]4O[C@H](CO)[C@@H](O)[C@H]4F)c(=O)nc3o2)cc1; test: as §2; details: Human alphaherpesvirus 3; in short: as §3
[10] = substrate: CCCCCc1ccc(-c2cc3cn([C@@H]4O[C@H](CO)[C@@H](O)C4(F)F)c(=O)nc3o2)cc1; test: as §2; details: Human alphaherpesvirus 3; in short: as §3

Molecule	Ratio [1]	EC50 [2] [µM]	IC50 [3] [µM]	MCC [4] [µM]	EC50 [5] [µM]	EC50 [6] [µM]	Km [7] [µM]	Vmax [7] [µM/h]	Km [8] [µM]	Vmax [8] [µM/h]	Km [9] [µM]	Vmax [9] [µM/h]	Km [10] [µM]	Vmax [10] [µM/h]
CCCCCc1ccc(-c2cc3cn([C@@H]4O[C@H](CO)[C@@H](O)[C@H]4F)c(=O)nc3o2)cc1	7.2	> 20	2.7	> 50	0.75	–	–	–	–	–	–	–	–	–
CCCCCc1ccc(-c2cc3cn([C@@H]4O[C@H](CO)[C@@H](O)[C@@H]4F)c(=O)nc3o2)cc1	45	> 50	38	> 50	0.007	0.011	–	–	–	–	–	–	–	–
CCCCCc1ccc(-c2cc3cn([C@@H]4O[C@H](CO)[C@@H](O)C4(F)F)c(=O)nc3o2)cc1	14	> 50	13	≥ 50	1.5	6.7	–	–	–	–	–	–	–	–
CCCCCc1ccc(-c2cc3cn([C@H]4C[C@H](O)[C@@H](CO)O4)c(=O)nc3o2)cc1 [CF1743]	–	–	3.3	≥ 50	–	–	–	–	–	–	–	–	–	–
B1	–	–	–	–	–	–	1.58	22	1.11	50	0.47	3.4	0.95	14
